Experimental findings from the array DNA melting data of Ke et al. (doi:10.1101/2024.01.08.574731) are described below.

A short description of series [1]: melting temperature; fluorescence melt of hairpins on a sequencing array, two-state fit, raised by 9.35 °C to match UV melts. The following applies: sodium 0.088 M. In outline: (§1)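 Folding enthalpy and melting temperature were estimated with bootstrapped two-state fits and combined across four replicates by inverse-variance weighting, with fitted temperatures raised by 9.35 °C to match UV melts. The data were Cy3 fluorescence of library hairpins, with annealed Cy3 and quencher oligos, on a sequenced MiSeq flow cell in 50 mM Na-HEPES pH 8.0, 25 mM NaCl, imaged in 2.5 °C steps up to 60 °C and normalised to pre-quench Cy3 and control constructs.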

The nature of series [2]: folding enthalpy; higher = less favourable; fluorescence melt of hairpins on a sequencing array, two-state fit. To be noted: sodium 0.088 M. In outline: as §1

Consider GCAGGGCGAAAGCACAGC ((.(.((....)).).)), for which the Tm in series [1] is 56.8 °C. In series [2], the folding enthalpy was -20.6 kcal/mol.
In the same order, the values of GCAGGGCGAAAGCAGTGC (((..((....))..))) are 56.7 °C and -18.3 kcal/mol.
In the same order, the values of GCAGGGCGAAAGCATTGC (((..((....))..))) are 53 °C and -19.6 kcal/mol.
As for GCAGGGCGAAAGCCAGGC ((..(((....)))..)), the Tm in series [1] was 60.1 °C. For the same sequence, the folding enthalpy in series [2] was -19.3 kcal/mol.
In the same order, the values of GCAGGGCGAAAGCCCCGC ((.((((....)))).)) are 62.8 °C and -14.5 kcal/mol.
In the same order, the values of GCAGGGCGAAAGCCGGGC ((..(((....)))..)) are 56.9 °C and -17.4 kcal/mol.
Consider GCAGGGCGAAAGCCTCGC ((..(((....)))..)), for which the Tm in series [1] was 52 °C. Also, the folding enthalpy in series [2] was -16.4 kcal/mol.
For GCAGGGCGAAAGCGCGGC ((.(.((....)).).)), in that order: 62.9 °C and -29.2 kcal/mol.
As for GCAGGGGGAAACCCCTAC (.(((((....))))).), the Tm in series [1] came out at 35.4 °C. In addition, in series [2], the folding enthalpy was -14.2 kcal/mol.
In the same order, the values of GCAGGGGGAAACTCCTGC (((((.(....).))))) are 57.6 °C and -43.4 kcal/mol.
For GCAGTAACGAAAGTTTGC (((..(((....)))))), in that order: 37.6 °C and -21.9 kcal/mol.
Turning to GCAGTAGCGAAAGCTTGC (((..(((....)))))), the Tm in series [1] is 45 °C. Also, in series [2], the folding enthalpy was -17.8 kcal/mol.
For GCAGTAGGAAACTACCGC ((.((((....)))).)), in that order: 41 °C and -22.5 kcal/mol.
As for GCAGTAGGAAACTACTAC (.(((((....))))).), in series [1], the Tm is 32.2 °C. For the same sequence, the folding enthalpy in series [2] is -17.2 kcal/mol.
Consider GCAGTCGAAAGACAATGC ((((((....)))..))), for which, in series [1], the Tm was found to be 44.4 °C. For the same sequence, the folding enthalpy in series [2] is -20.1 kcal/mol.
For GCAGTCGAAAGACAGTGC ((((((....)))..))), in that order: 45.1 °C and -18.4 kcal/mol.
For GCAGTCGAAAGACGATGC ((((((....)))..))), in that order: 46.5 °C and -18 kcal/mol.
In the same order, the values of GCAGTCGAAAGACTGTGC ((((((....)))..))) are 55.3 °C and -18.3 kcal/mol.
As to GCAGTGAAAACTGC (((((....))))), in series [1], the Tm is 61.2 °C. Further, in series [2], the folding enthalpy is -28.1 kcal/mol.
In the same order, the values of GCAGTGCGAAAGCAGGGC ((..(((....)))..)) are 58.4 °C and -21.6 kcal/mol.
As to GCAGTGCGAAAGCATAGC ((..(((....)))..)), the Tm in series [1] is 55.4 °C. For the same sequence, the folding enthalpy in series [2] is -15.8 kcal/mol.
In the same order, the values of GCAGTGCGAAAGCCATGC (((..((....))..))) are 51.1 °C and -16.4 kcal/mol.
For GCAGTGCGAAAGCGGTGC (((..((....))..))), in that order: 63.9 °C and -39.5 kcal/mol.
For GCAGTGGGAAACCACCGC ((.((((....)))).)), in series [1], the Tm is 48.8 °C. In addition, in series [2], the folding enthalpy is -23.4 kcal/mol.
In the case of GCAGTGGGAAACCGCTGC ((((.((....)).)))), in series [1], the Tm amounted to 62.1 °C. Moreover, the folding enthalpy in series [2] is -49.4 kcal/mol.
For GCAGTTGGAAACAACTGC (((((((....))))))), in that order: 62.5 °C and -63.5 kcal/mol.
For GCAGTTGGAAACAGCTGC ((((.((....)).)))), in that order: 54.5 °C and -31.9 kcal/mol.
Regarding GCAGTTGGAAACGACTGC (((((.(....).))))), the Tm in series [1] is 55.3 °C. Moreover, the folding enthalpy in series [2] is -39.5 kcal/mol.
In the same order, the values of GCATAACGAAAGTTGTGC (((.(((....))).))) are 54.7 °C and -54.7 kcal/mol.
In the case of GCATAACGAAAGTTTGC (((.(((....)))))), in series [1], the Tm was found to be 46 °C. Further, the folding enthalpy in series [2] is -25.8 kcal/mol.
With GCATAACGAAAGTTTTGC (((.(((....))).))), the Tm in series [1] came out at 48.8 °C. In addition, the folding enthalpy in series [2] was -30.7 kcal/mol.
Regarding GCATAAGAAATTATGC ((((((....)))))), the Tm in series [1] worked out at 46.3 °C. Besides, the folding enthalpy in series [2] is -28.6 kcal/mol.
For GCATACCGAAAGGTTTGC (((.(((....))).))), in that order: 54.4 °C and -42.2 kcal/mol.
For GCATACGAAAGTAAATGC ((((((....)))..))), in that order: 42.6 °C and -30 kcal/mol.
For GCATACGAAAGTAAGTGC ((((((....)))..))), in that order: 34.5 °C and -21.4 kcal/mol.
Take GCATACGAAAGTATTTGC ((((((....)))..))): the Tm in series [1] stood at 32.9 °C. In addition, the folding enthalpy in series [2] is -17.1 kcal/mol.
Turning to GCATAGACGAAAGTCTGC (((..(((....)))))), the Tm in series [1] was 46.3 °C. In series [2], the folding enthalpy was -15.5 kcal/mol.
